We go through 71 compounds from ChEMBL document CHEMBL4513216, “Probing the Open Global Health Chemical Diversity Library for Multistage-Active Starting Points for Next-Generation Antimalarials” (ACS Infect Dis, 2020).

The structures appear in SMILES notation.

The series in a line: Toxicity liver stage against HepG2, at 10uM. It is filed as cell-based. Further details: test concentration 10 uM, cell line HepG2-A16-CD81EGFP. The conditions noted are these: human, HepG2-A16-CD81EGFP cells; read-out: INHIBITION
The essentials:
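Uninfected HepG2-A16-CD81EGFP cells, 3 × 10^3 per well, 1536-well, plated on prespotted compound at 10 μM final, parasite-free screening media added to match infected plates; puromycin 10 μM positive, DMSO 0.5% negative; run in parallel with 48 h PbLuc assay at 37 °C, 5% CO2; viability by CellTiter-Glo luminescence, normalized to controls.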
Take `CSc1ccc(C(=O)C2CCCN(C(=O)Cn3cnnn3)C2)cc1` (stereo unspecified): the cytotoxicity at 10 µM was -1.57%. Regarding `CC(=O)NC[C@H]1OC[C@@H](NC2CCC(F)(F)CC2)[C@@H]1O`, the cytotoxicity at 10 µM is -8.57%. As for `COc1ccc2c(c1)nc1n2[C@@H](CNCc2cnn(C)c2)COC1`, the figure is -6.8%; as for `CC(=O)N1N=C(c2cccs2)OC1C(=O)Nc1ccc(C(C)C)cc1` (stereo unspecified), -12.7%; as for `CCN(CC)CCNC(=O)CCc1c(C)nn(-c2ccccc2Br)c1C`, 10.6%. `O=c1c(NCCOCCO)c(N2CCN(c3ccccc3)CC2)c1=O`: the cytotoxicity at 10 µM was -5.64%. As for `Cn1ccc2c(NC(=O)Cn3ncc4c(c3=O)CCCCC4)cccc21`, the figure is 3.89%; as for `O=C1CCC(c2ccc(Cl)cc2)=NN1CN1CCSCC1`, 34.4%. As for `Cn1cccc1CN(C(=O)Cc1cccs1)C1CC1`, the figure is 7.53%; as for `COc1ccc(S(=O)(=O)NCC(O)c2sccc2C)cc1C` (stereo unspecified), 1.69%. The same measure for `CC(C)NC(=O)N1CC[C@@H]2[C@@H]1CC(=O)N2Cc1cccnc1`: 4.67%; for `CC[C@H]1N(Cc2ccc(OC)cc2)CCC[C@]12CCC(=O)N2C`: -5.6%. On to `O=C(CC1CC1)N1CCCC2(CCC(=O)N2CC2CC2)CC1` (stereo unspecified), for which the cytotoxicity at 10 µM was 0.964%. The same measure for `Cc1nc(CN2CCC3(CC2)NC(=O)CC3c2cccnc2)cs1` (stereo unspecified): -2.27%; for `Cc1cccc(C(=O)N2CCCn3cnc(CN4CCCC4=O)c3C2)n1`: 15.7%; for `CCC(=O)N1CCC2(COCc3cnc(NCc4ccco4)nc32)C1` (stereo unspecified): -12.9%. Turning to `O=C(NCC1CCCO1)c1nc2c(s1)CCCN2C(=O)C1CC1` (stereo unspecified), the cytotoxicity at 10 µM was -0.464%.

As to `CCCN(CCC)c1ncc(S(=O)(=O)c2cccc(C)c2)c(N)n1`, the cytotoxicity at 10 µM was 11%.

Consider `COc1cccc(-c2nc(C)c(C(=O)NC(CO)CCSC)s2)c1` (stereo unspecified), for which the cytotoxicity at 10 µM was -7.71%.

Regarding `CC(=O)N1CCN(C(=O)c2cc(-n3cnnn3)ccc2Cl)CC1`, the cytotoxicity at 10 µM was 8.32%. `c1ccc(OCC2CC3(CCN(Cc4ccncc4)CC3)CO2)nc1` (stereo unspecified): the cytotoxicity at 10 µM was -12.5%. Take `CSCc1cccc(S(=O)(=O)N2CCSCC2)c1`: the cytotoxicity at 10 µM came out at 14.3%.

With `CC1(C(=O)NCCCOc2ccccc2F)CC(=O)N2C=CC=CC2=N1` (stereo unspecified), the cytotoxicity at 10 µM turned out to be 2.28%.

`CC1CCc2n[nH]c(C(=O)NCCCc3ccco3)c2C1` (stereo unspecified): the cytotoxicity at 10 µM is -23.2%. As for `Cc1cnc(C2(C)CCN(Cc3csc(C)n3)CC2)s1`, the figure is -16.1%. With `COCC(=O)N1CC(c2ccnc(Nc3ccc(C)cn3)n2)C1`, the cytotoxicity at 10 µM was -30.9%.

As to `CCC(=O)N1CCC(Cc2ccccc2-c2ccncc2)(C(=O)NC)C1` (stereo unspecified), the cytotoxicity at 10 µM was -16%. Take `Cc1nc(Nc2nnc(C)s2)cc(C2CCCN2S(C)(=O)=O)n1` (stereo unspecified): the cytotoxicity at 10 µM is -11.9%. Turning to `Cc1ncncc1C(=O)N1CCC(O)(CN(C)Cc2ccc(F)cc2)C1` (stereo unspecified), the cytotoxicity at 10 µM is -7.16%. As for `c1cnc2[nH]c(C3CCNCC3)c(CN3CCOCC3)c2c1`, the figure is 1.82%; as for `CCn1cc(CN2CCC(O)(Cn3nc(C)ccc3=O)CC2)cn1`, -22.3%. Turning to `OC1(CNc2ccc(F)cc2)CCNCC1`, the cytotoxicity at 10 µM was 2.4%. The same measure for `COc1ccc(F)cc1C(=O)N1CCn2c(nnc2C(F)(F)F)C1`: -7.61%; for `CCc1nnc2n1CCN(C(=O)c1cnc3c(cnn3C(C)C)c1)C2`: -7.58%. The same measure for `COC(=O)CNC(=O)C(C(C)C)n1cnc2cc(F)c(F)cc21` (stereo unspecified): 2.76%. In the case of `CC(C)c1nc(C2CCCN(C(=O)CN3CCCNC3=O)C2)no1` (stereo unspecified), the cytotoxicity at 10 µM was -4.1%. Take `CCc1nc2c(s1)C(N(C)C(C)=O)CCC2` (stereo unspecified): the cytotoxicity at 10 µM was -11.6%. As for `CC(CNC(=O)N1CCN(c2ncccn2)CC1)Cc1cccs1` (stereo unspecified), the figure is -7.9%; as for `CC(=O)N1CCCN(C(C)C(=O)Nc2ccnn2C(C)C)CC1` (stereo unspecified), -6.22%. As for `Cc1cn2c(n1)CCC(NC(=O)CCOc1cccc(F)c1)C2` (stereo unspecified), the figure is -3.42%; as for `O=C(c1cccc(Cl)c1Cl)N1CCN(CC(O)Cn2cccn2)CC1` (stereo unspecified), -14.3%.

For the compound `Cn1nc(C(=O)N(CC(F)(F)F)c2cccc(Cl)c2)ccc1=O`, the cytotoxicity at 10 µM came out at 7.48%.

Turning to `CC(C)Cc1nc(CS(=O)(=O)c2ccccc2)no1`, the cytotoxicity at 10 µM stood at 9.52%. Turning to `CCc1ccc(C(=O)NC(C)c2ccc(S(C)(=O)=O)c(F)c2)o1` (stereo unspecified), the cytotoxicity at 10 µM came out at 17.2%. For the compound `CC(CN1CCOCC1)OC(=O)c1cccc2cn[nH]c12` (stereo unspecified), the cytotoxicity at 10 µM was -1.08%.

Consider `CC(C)CSCCCNC(=O)C1CCOCC1`, for which the cytotoxicity at 10 µM is -3.65%.

`Cc1sc(CN)nc1-c1ccccc1`: the cytotoxicity at 10 µM is -2.85%. As for `Cc1ccc2nc(C)c(C)c(C(=O)N3CCS(=O)(=O)CC3)c2c1`, the figure is 3.24%. The same measure for `CN(CCO)Cc1nnc(C2CCN(CC(C)(C)C)CC2)n1C`: 1.89%; for `COc1cccc([C@@H](C)n2ccnc2-c2cc3n(n2)CCNC3)c1`: 3.09%; for `O=C(NC1CCCNC1=O)c1ccc2nc(-c3ccc(F)cc3)cn2c1` (stereo unspecified): 8.8%. Consider `CCN(Cc1cnn(C)c1)C[C@H]1CC[C@@H](Cc2ccc(C#N)cc2)O1`, for which the cytotoxicity at 10 µM was 5.78%. The same measure for `Cc1nn2c(NCC(N)=O)cc(-c3ccccc3)nc2c1C`: -10.5%; for `Cc1ccc(N2C[C@H](O)[C@@H](N3CCN(c4ccccn4)CC3)C2)nn1`: -0.442%.

`CCCc1ccc(CN2C[C@H]3C(=O)N(CC4CC4)C[C@@]3(C(=O)O)C2)o1`: the cytotoxicity at 10 µM was -3.86%. Consider `COc1ccccc1N1CCN(C(=O)CCn2ccnc2C)CC1(C)C`, for which the cytotoxicity at 10 µM was -26.7%. As for `CC(O)CN1CCc2onc(C(c3ccccc3)c3ccccc3)c2C1` (stereo unspecified), the figure is -1.49%; as for `Cc1cc(C)n(NC(=O)c2cccc3c2OCC3)c(=O)c1`, 1.91%.

As to `Cc1nc(C)n(C2CCCN(C(=O)c3ccc(F)c(F)c3)C2)n1` (stereo unspecified), the cytotoxicity at 10 µM is -11.9%. As for `Cc1cc2n(n1)CC(CNCc1ccc(-n3cccn3)cc1)CN2` (stereo unspecified), the figure is -2.95%; as for `O=C1COc2ccc(C(=O)NS(=O)(=O)c3ccc(F)cc3F)cc2N1`, -4.72%; as for `CCC(C)NC(=O)NCCCn1nc2ccccn2c1=O` (stereo unspecified), -8.08%.

Turning to `N#Cc1ccccc1OCCN1CCCCC1Cn1cncn1` (stereo unspecified), the cytotoxicity at 10 µM is -6.04%.

With `CC(C)CN1CCC2(CC1)CN(C(=O)C(C)C)C2`, the cytotoxicity at 10 µM was -2.16%. `Cc1nc(CN2CCCC3(CCN(c4cnn(C)c4)C3=O)C2)cs1` (stereo unspecified): the cytotoxicity at 10 µM turned out to be 3.16%. Consider `CC1c2ncc(CNC(=O)C3CC3)n2CCN1Cc1ccncc1` (stereo unspecified), for which the cytotoxicity at 10 µM is -5.72%. For the compound `COCCN1CC[C@@H](O)[C@@H]1Cc1ccccc1`, the cytotoxicity at 10 µM was determined as 3.67%. As for `CC(C)CN1CCC2(CC1)CC(NS(C)(=O)=O)c1ccccc1O2` (stereo unspecified), the figure is -4.44%; as for `Cc1ccc(CN2CCC3(CC2)CCN(C(=O)c2cccn2C)C3)cc1`, -2.6%; as for `Cn1cnnc1SCC(=O)N1C[C@@H]2CC[C@H]1CN(Cc1cccnc1)C2`, -2.82%. With `O=C(c1ccccn1)N1C[C@H]2CC[C@@H](C1)N(C(=O)CCC(F)(F)F)C2`, the cytotoxicity at 10 µM was determined as 4.37%.
